The source made the active and inactive calls. The rule behind the calls is not given here.
Experiments:
[1] = system: Popillia japonica; assay: Insecticidal activity against Popillia japonica at 552 g/kg SC measured after 24 days by irrigation injection method; type: functional, organism-based
In short: (§1)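 Insecticide was injected into the drip irrigation on 6 June and 6 July 2007, in seven-vine rows. Japanese beetles were counted on vines in the field at intervals after treatment. Total beetles per row were log(x+1) transformed and analysed by ANOVA with […] post hoc tests.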

[2] = system: Popillia japonica; assay: Insecticidal activity against Popillia japonica at 552 g/kg SC measured after 1 to 24 days by irrigation injection method; type: functional, organism-based; in short: as §1
[3] = system: Paralobesia; assay: Insecticidal activity against Paralobesia viteana infested grapevine assessed as reduction in clusters infested with moth by early-season irrigation injection method (reference value: 34.3 +/- 4.4 %); type: functional; parameters: scale not given: the % may be the effect or the level left
[4] = system: Popillia japonica; assay: Insecticidal activity against Popillia japonica at 552 g/kg SC measured after 14 days by irrigation injection method; type: functional, organism-based; in short: as §1
[5] = system: Popillia japonica; assay: Insecticidal activity against Popillia japonica at 552 g/kg SC assessed as moribund behaviour measured after 10 to 19 days by irrigation injection method; type: functional, organism-based
[6] = system: Popillia japonica; assay: Insecticidal activity against Popillia japonica assessed as reduction in leaf damage measured up to 63 days post treatment by laboratory bioassay; type: functional, organism-based
In short: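 Leaves were taken from vines treated by irrigation injection (6 June and 6 July 2007). Four uninjured leaves per treatment plot were offered to Japanese beetles in the laboratory. Leaf area removed (cm²) was measured weekly, from 4 days before the second injection to […] after it.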

[7] = system: Popillia japonica; assay: Insecticidal activity against Popillia japonica at 552 g/kg SC assessed as moribund behaviour measured after 24 to 56 days by irrigation injection method; type: functional, organism-based
[8] = system: Paralobesia; assay: Insecticidal activity against Paralobesia viteana infested grapevine assessed as reduction in clusters infested with moth by mid-season irrigation injection method (reference value: 11 +/- 1.9 %); type: functional; parameters: scale not given: the % may be the effect or the level left
[9] = system: Popillia japonica; assay: Insecticidal activity against Popillia japonica at 552 g/kg SC assessed as moribund behaviour measured after 3 days by irrigation injection method; type: functional, organism-based
[10] = system: Popillia japonica; assay: Insecticidal activity against Popillia japonica at 552 g/kg SC assessed as reduction in leaf damage measured after 35 days by irrigation injection method (reference value: 50.97 +/- 7.2 %); type: functional; parameters: scale not given: the % may be the effect or the level left
[11] = system: Popillia japonica; assay: Insecticidal activity against Popillia japonica at 500 g/kg WG assessed as moribund behaviour measured after 10 to 19 days by irrigation injection method; type: functional, organism-based
[12] = system: Popillia japonica; assay: Insecticidal activity against Popillia japonica at 500 g/kg WG assessed as moribund behaviour measured after 24 to 56 days by irrigation injection method; type: functional, organism-based
[13] = system: Popillia japonica; assay: Insecticidal activity against Popillia japonica at 500 g/kg WG assessed as moribund behaviour measured after 3 days by irrigation injection method; type: functional, organism-based
[14] = system: Popillia japonica; assay: Insecticidal activity against Popillia japonica at 500 g/kg WG assessed as reduction in leaf damage measured after 35 days by irrigation injection method (reference value: 50.97 +/- 7.2 %); type: functional; parameters: scale not given: the % may be the effect or the level left
[15] = system: Popillia japonica; assay: Insecticidal activity against Popillia japonica at 240 g/kg SC measured after 1 to 24 days by irrigation injection method; type: functional, organism-based; in short: as §1
[16] = system: Popillia japonica; assay: Insecticidal activity against Popillia japonica at 240 g/kg SC assessed as moribund behaviour measured after 10 to 19 days by irrigation injection method; type: functional, organism-based
[17] = system: Popillia japonica; assay: Insecticidal activity against Popillia japonica at 240 g/kg SC assessed as moribund behaviour measured after 24 to 56 days by irrigation injection method; type: functional, organism-based
[18] = system: Popillia japonica; assay: Insecticidal activity against Popillia japonica at 240 g/kg SC assessed as moribund behaviour measured after 3 days by irrigation injection method; type: functional, organism-based
[19] = system: Popillia japonica; assay: Insecticidal activity against Popillia japonica at 240 g/kg SC assessed as reduction in leaf damage measured after 35 days by irrigation injection method (reference value: 50.97 +/- 7.2 %); type: functional; parameters: scale not given: the % may be the effect or the level left

O=[N+]([O-])/N=C1\NCCN1Cc1ccc(Cl)nc1 [IMIDACLOPRID] was tested, and the Activity [1] was “Active”, the Activity [2] was “Active” and the Activity [3] was 11.8%. The Activity [4] was “Active”, the Activity [5] was “Active” and the Activity [6] was “Active”. The Activity [7] was “Active”, the Activity [8] was 1% and the Activity [9] was “Active”. It also gave an Activity [10] of 4.43%.

In the case of CN/C(=N\[N+](=O)[O-])NCc1cnc(Cl)s1 [CLOTHIANIDINE], the Activity [3] is reported as 31.7%, the Activity [6] is reported as “inactive” and the Activity [11] is reported as “inactive”. The Activity [12] was “inactive”, the Activity [8] was 6% and the Activity [13] was “inactive”. The Activity [14] was 48.3%.

In the case of CN1COCN(Cc2cnc(Cl)s2)/C1=N\[N+](=O)[O-] [THIAMETHOXAM], the Activity [3] is reported as 25.3%, the Activity [15] is reported as “inactive” and the Activity [16] is reported as “inactive”. The Activity [6] was “Active”, the Activity [17] was “inactive” and the Activity [8] was 7%. For the same compound, the Activity [18] was “inactive” and the Activity [19] was 27.67%.

— ChEMBL document CHEMBL3046168, “Soil application of neonicotinoid insecticides for control of insect pests in wine grape vineyards” (2012)
